ChEMBL document CHEMBL4007483, “Design, synthesis and potent cytotoxic activity of novel 7-(N-[(substituted-sulfonyl)piperazinyl]-methyl)-camptothecin derivatives” (Bioorg Med Chem Lett, 2017)

Key:
Assay type in all cases: functional, cell-based
[1] = system: KB; test: Cytotoxicity against human KB cells after 72 hrs by sulforhodamine B assay
In short: (§1)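 Cells seeded at 3–5 × 10^3 per well in RPMI-1640 with 10% FBS containing graded sample concentrations, exposed 72 h. Attached cells fixed with cold 50% trichloroacetic acid 30 min, stained with 0.04% SRB 30 min. Bound dye solubilized in 10 mM Tris-base, absorbance read at 515 nm; IC50 from concentration series.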

[2] = system: MDA-MB-231; test: Cytotoxicity against human MDA-MB-231 cells after 72 hrs by sulforhodamine B assay; settings: MDA-MB-231, 72 h; in short: as §1
[3] = system: MCF7; test: Cytotoxicity against human MCF7 cells after 72 hrs by sulforhodamine B assay; settings: MCF7, 72 h; in short: as §1
[4] = Cytotoxicity against human KBVIN cells after 72 hrs by sulforhodamine B assay; in short: as §1
[5] = system: A549; test: Cytotoxicity against human A549 cells after 72 hrs by sulforhodamine B assay; settings: A549, 72 h; in short: as §1

Row | SMILES | IC50 [1] [µM] | IC50 [2] [µM] | IC50 [3] [µM] | IC50 [4] [µM] | IC50 [5] [µM]
1 | CC[C@@]1(O)C(=O)OCc2c1cc1n(c2=O)Cc2c-1nc1ccccc1c2CN1CCN(S(=O)(=O)c2ccc(OC)cc2)CC1 | 0.0207 | 0.124 | 0.0709 | 0.142 | 0.00536
2 | CC[C@@]1(O)C(=O)OCc2c1cc1n(c2=O)Cc2c-1nc1ccccc1c2CN1CCN(S(=O)(=O)N(C)C)CC1 | 0.0786 | 0.336 | 0.0715 | 0.141 | 0.00722
3 | CC[C@@]1(O)C(=O)OCc2c1cc1n(c2=O)Cc2c-1nc1ccccc1c2CN1CCN(S(=O)(=O)c2ccc(C)cc2)CC1 | 0.0845 | 0.0842 | 0.0182 | 0.0346 | 0.00089
4 | CC[C@@]1(O)C(=O)OCc2c1cc1n(c2=O)Cc2c-1nc1ccccc1c2CN1CCN(S(=O)(=O)c2cccnc2)CC1 | 0.0678 | 0.106 | 0.061 | 0.327 | 0.0219
5 | CC[C@@]1(O)C(=O)OCc2c1cc1n(c2=O)Cc2c-1nc1ccccc1c2CN1CCN(S(=O)(=O)Cc2ccccc2)CC1 | 0.195 | 0.552 | 0.362 | 0.416 | 0.0274
6 | CC[C@@]1(O)C(=O)OCc2c1cc1n(c2=O)Cc2c-1nc1ccccc1c2CN1CCN(S(=O)(=O)c2cc(OC)cc(OC)c2)CC1 | 0.0029 | 0.0064 | 0.034 | 0.0012 | 0.00142
7 | CC[C@@]1(O)C(=O)OCc2c1cc1n(c2=O)Cc2c-1nc1ccccc1c2CN1CCN(S(=O)(=O)c2ccc(C(C)C)cc2)CC1 | 0.0159 | 0.122 | 0.0676 | 0.0814 | 0.00437
8 | CC[C@@]1(O)C(=O)OCc2c1cc1n(c2=O)Cc2c-1nc1ccccc1c2CN1CCN(S(=O)(=O)c2ccc3ccccc3c2)CC1 | 0.0442 | 0.113 | 0.0813 | 0.165 | 0.013
9 | CC[C@@]1(O)C(=O)OCc2c1cc1n(c2=O)Cc2c-1nc1ccccc1c2CN1CCN(S(=O)(=O)c2ccc(F)cc2)CC1 | 0.0763 | 0.0628 | 0.0376 | 0.0257 | 0.0005
10 | CC[C@@]1(O)C(=O)OCc2c1cc1n(c2=O)Cc2c-1nc1ccccc1c2CN1CCN(S(=O)(=O)c2ccccc2)CC1 | 0.002 | 0.0464 | 0.0049 | 0.0704 | 0.00025
11 | CC[C@@]1(O)C(=O)OCc2c1cc1n(c2=O)Cc2c-1nc1ccccc1c2CN1CCN(S(=O)(=O)c2cccs2)CC1 | 0.0713 | 0.0305 | 0.008 | 0.0575 | 0.00021
12 | CCCCS(=O)(=O)N1CCN(Cc2c3c(nc4ccccc24)-c2cc4c(c(=O)n2C3)COC(=O)[C@]4(O)CC)CC1 | 0.0085 | 0.134 | 0.0749 | 0.203 | 0.00401
13 | CCc1ccc(S(=O)(=O)N2CCN(Cc3c4c(nc5ccccc35)-c3cc5c(c(=O)n3C4)COC(=O)[C@]5(O)CC)CC2)cc1 | 0.0109 | 0.105 | 0.0618 | 0.126 | 0.00065
14 | CC[C@@]1(O)C(=O)OCc2c1cc1n(c2=O)Cc2c-1nc1ccccc1c2CN1CCN(S(=O)(=O)c2cc(F)cc(F)c2)CC1 | 0.021 | 0.0826 | 0.0563 | 0.266 | 0.0007
15 | CC[C@@]1(O)C(=O)OCc2c1cc1n(c2=O)Cc2c-1nc1ccccc1c2CN1CCN(S(=O)(=O)c2ccc([N+](=O)[O-])cc2)CC1 | 0.0555 | 0.35 | 0.0962 | 0.481 | 0.0297
16 | CC[C@@]1(O)C(=O)OCc2c1cc1n(c2=O)Cc2c-1nc1ccccc1c2CN1CCN(S(=O)(=O)c2ccc(Cl)cc2)CC1 | 0.0969 | 0.0754 | 0.0345 | 0.0202 | 0.00692
17 | CC[C@@]1(O)C(=O)OCc2c1cc1n(c2=O)Cc2cc3ccccc3nc2-1 [CAMPTOTHECIN] | 0.05 | 0.307 | 0.0875 | 0.0157 | 0.00863
18 | CCc1c2c(nc3ccc(OC(=O)N4CCC(N5CCCCC5)CC4)cc13)-c1cc3c(c(=O)n1C2)COC(=O)[C@]3(O)CC [IRINOTECAN] |  |  |  | > 20 | 
19 | CC[C@@]1(O)C(=O)OCc2c1cc1n(c2=O)Cc2cc3c(CN(C)C)c(O)ccc3nc2-1 [TOPOTECAN] |  |  |  | 0.287 | 
